This note sets out measurements from ChEMBL document CHEMBL4316597, “Design, Synthesis, and Biological Evaluation of Itaconic Acid Derivatives as Potential Anti-Influenza Agents” (J Med Chem, 2019).

The source made the active and inactive calls. The rule behind the calls is not given here. Bounds are passed on as bounds.

The test system of series [1] is Influenza A virus. Nature of the series: Antiviral activity against Influenza A virus (A/WSN/33) infected in MDCK cells assessed as reduction in virus-induced cytopathic effect after 72 hrs by crystal violet-staining based assay. Format: functional, organism-based. Conditions: A/WSN/1933(H1N1). The gist of the method: (§1)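 Cells seeded at 2 × 10^4/well in E10 (DMEM, 10% FBS), 16–24 h at 37 °C/5% CO2, washed with DPBS, then infected at nine-fold TCID50 with or without serial compound concentrations. Influenza is run in MDCK and enterovirus/rhinovirus in RD. Incubated 72 h, fixed in 4% paraformaldehyde, stained with 0.1% crystal violet, and read for cell density. EC50 = 50% CPE inhibition by Reed–Muench; mean ± S.D. of at least three runs.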

A short description of series [2]: Cytotoxicity against MDCK cells assessed as cell death after 72 hrs by MTT assay. The format is cell-based, Canis lupus familiaris. The following applies: dog. The essentials:
(§2)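 MDCK or RD cells at 2 × 10^4/well in E10, overnight at 37 °C/5% CO2, DPBS wash, then exposed to graded compound concentrations for 72 h. MTT added for 3 h, formazan dissolved in DMSO, absorbance read at 570 nm. CC50 (50% cell death) by Reed–Muench.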

A short description of series [3]: Selectivity ratio of CC50 for MDCK cells to EC50 for Influenza A virus (A/WSN/33). The following applies: dog, read-out: Ratio CC50/EC50. Format: toxicity. The essentials:
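SI is calculated as CC50 (MDCK, 72 h MTT) divided by EC50 (72 h crystal-violet CPE assay in MDCK).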

Series [4] can be described thus: Cytotoxicity against human RD cells assessed as cell death after 72 hrs by MTT assay. Format: cell-based. The essentials:
as §2
A general note: Tetrazolium assays rely on reduction of a dye to a coloured formazan, in cell work by metabolically active cells.

Series [5] relates to Influenza A virus. Put plainly: Antiviral activity against Influenza A virus A/TW/3446/02 (H3N2) infected in MDCK cells after 72 hrs by crystal violet-staining based assay. The format is functional, organism-based. The gist of the method:
as §1

In series [6] the test system is Influenza A virus. Put plainly: Antiviral activity against pandemic Influenza A virus A/TW/2235/09 (H1N1) SO4 infected in MDCK cells after 72 hrs by crystal violet-staining based assay. The format is functional, organism-based. The following applies: A/TW/2235/09 (H1N1) SO4, MDCK. The essentials:
as §1

Series [7] is described as follows: Selectivity ratio of CC50 for MDCK cells to EC50 for pandemic Influenza A virus A/TW/2235/09 (H1N1) SO4. Format: toxicity. Conditions: dog, read-out: Ratio CC50/EC50. The gist of the method:
(§3)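 MDCK cells (2 × 10^4/well, E10, 16–24 h) infected at nine-fold TCID50 with compound for 72 h, 37 °C, 5% CO2. Cells were fixed in 4% paraformaldehyde and stained with crystal violet; EC50 is from Reed–Muench. For CC50, cells had compound alone for 72 h, then MTT 3 h, DMSO, A570, Reed–Muench. SI = CC50/EC50; three independent experiments.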

The nature of series [8]: Selectivity ratio of CC50 for MDCK cells to EC50 for Influenza A virus A/TW/3446/02 (H3N2). Format: toxicity. The following applies: dog, read-out: Ratio CC50/EC50. The essentials: as §3
In the next series the test system is Enterovirus A71. Put plainly: Antiviral activity against Enterovirus A71 TW/4643/1998 infected in human RD cells after 72 hrs by crystal violet-staining based assay. Format: functional, organism-based. The following applies: Enterovirus A, TW/4643/1998, RD. The essentials:
as §1

In a further series the test system is enterovirus D68. Put plainly: Antiviral activity against Enterovirus D68 TW/2795/2014 clade B3 infected in human RD cells after 72 hrs by crystal violet-staining based assay. The following applies: Enterovirus D, TW/2795/2014 clade B3, RD. The format is functional, organism-based. The gist of the method:
as §1

Series [9] can be described thus: Selectivity ratio of CC50 for human RD cells to EC50 for Enterovirus A71 TW/4643/1998. Format: toxicity. The following applies: read-out: Ratio CC50/EC50. The essentials: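 RD cells (2 × 10^4/well, DMEM 10% FBS, 16–24 h) infected with enterovirus at nine-fold TCID50 with compound, 72 h, 37 °C, 5% CO2. Cells were fixed in 4% paraformaldehyde, stained with 0.1% crystal violet, and EC50 taken by Reed–Muench. CC50 came from 72 h exposure of uninfected RD cells, MTT 3 h, A570, Reed–Muench. SI = CC50/EC50; three independent experiments.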

The subject of series [10] is Enterovirus. Nature of the series: Antiviral activity against Rhinovirus 71803 infected in human RD cells after 72 hrs by crystal violet-staining based assay. The format is functional, organism-based. The following applies: Enterovirus, 71803, RD. The gist of the method:
as §1

Series [11] concerns Enterovirus. Nature of the series: Antiviral activity against Rhinovirus 71903 infected in human RD cells after 72 hrs by crystal violet-staining based assay. Format: functional, organism-based. The following applies: Enterovirus, 71903, RD. The essentials: as §1
Series [12] deals with Hemagglutinin (Influenza A virus) (UniProt B4URE7). Put plainly: Inhibition Influenza A virus (A/WSN/33) HA infected in guinea pig RBC assessed as reduction in hemagglutination at serial dilution from 50 uM after 1 hr by HAI assay. The following applies: Influenza A virus (A/WSN/1933(H1N1)). The gist of the method:
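Virus titrated on 0.5% guinea pig RBCs to define 1 HA unit; 4 HA units used. Compound two-fold serially diluted from 50 µM and mixed with virus for 30 min at room temperature, or tested without virus for direct agglutination. 0.5% RBCs then added and agglutination scored after 1 h. DMSO/RBC-only and virus-only controls included.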

Series [13] deals with Influenza A virus. Nature of the series: Antiviral activity against Influenza A virus (A/WSN/33) infected in MDCK cells at 1 uM added at -1 hrs to 9 hrs post infection and measured after 9 hrs by plaque assay. Format: functional, organism-based. The following applies: A/WSN/1933(H1N1). The essentials:
(§4)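 MDCK monolayers exposed to compound (1 or 10 μM) over windows of −3, −1, 0, 3 or 6 to 9 h pi. A/WSN/33 adsorbed at MOI 0.1 from −1 to 0 h, then removed with a PBS wash. Supernatant taken at 9 h pi and titred by plaque assay, normalised to virus-only (100%). Average of three independent experiments.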

For the next series, the system named is MDCK. Nature of the series: Inhibition of CRM1 in MDCK cells infected with Influenza A virus (A/WSN/33) assessed as reduction in CRM1-mediated viral protein nuclear export by measuring reduction in NP protein distribution to cytoplasm at 1 uM measured after 9 hrs post infection by IF-staining based microscopy. The format is cell-based. Conditions: Canis lupus familiaris. The essentials: (§5)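 MDCK cells grown on coverslips (2 × 10^5/well, 16 h), infected at MOI 0.1 for 1 h, washed, then kept in E0 with test compound (1 or 10 μM) or LMB 10 nM; DMSO 0.05% as mock. Fixed at 9 h pi in 4% paraformaldehyde and immunostained for M1, NP, NS2 or PA (1:50), with Hoechst nuclear stain. Viewed by confocal microscopy at 63×. NP nuclear/cytoplasmic intensity ratio quantified; three independent experiments.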

For series [14], the system named is Influenza A virus. Put plainly: Inhibition of viral protein sub-cellular distribution in Influenza A virus (A/WSN/33) infected in MDCK cells assessed as reduction in M1 protein distribution to cytoplasm at 1 uM measured after 9 hrs post infection by IF-staining based microscopy. Format: functional, organism-based. The following applies: A/WSN/1933(H1N1). The essentials: as §5

The subject of series [15] is Influenza A virus. Nature of the series: Antiviral activity against Influenza A virus (A/WSN/33) infected in MDCK cells at 1 uM added at 3 hrs to 9 hrs post infection and measured after 9 hrs by plaque assay. Conditions: A/WSN/1933(H1N1). Format: functional, organism-based. The gist of the method: as §4

Sequence of Hemagglutinin (Influenza A virus) (B4URE7 as listed by the source): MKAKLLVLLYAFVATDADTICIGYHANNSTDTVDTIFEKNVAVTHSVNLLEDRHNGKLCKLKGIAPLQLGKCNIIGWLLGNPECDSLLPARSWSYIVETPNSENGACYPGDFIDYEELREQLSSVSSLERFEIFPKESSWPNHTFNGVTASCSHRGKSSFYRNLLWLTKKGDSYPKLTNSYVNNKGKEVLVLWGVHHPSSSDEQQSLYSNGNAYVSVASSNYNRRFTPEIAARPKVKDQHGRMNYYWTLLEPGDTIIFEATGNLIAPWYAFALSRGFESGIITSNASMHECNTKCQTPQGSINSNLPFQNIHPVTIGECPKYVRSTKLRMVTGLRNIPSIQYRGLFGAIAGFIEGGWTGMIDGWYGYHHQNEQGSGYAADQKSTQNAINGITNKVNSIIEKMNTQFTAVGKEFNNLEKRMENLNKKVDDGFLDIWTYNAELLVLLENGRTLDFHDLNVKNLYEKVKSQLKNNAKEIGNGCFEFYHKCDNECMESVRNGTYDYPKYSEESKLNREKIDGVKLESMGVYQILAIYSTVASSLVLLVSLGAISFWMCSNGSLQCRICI

For orientation: EC50 means the concentration needed to bring the measured effect to its halfway point. For orientation: CC50 means the concentration that lowers cell viability or growth by half. Turning to `C=C(CC(=O)Nc1ccc(C(F)(F)F)cc1F)C(=O)Nc1ccc(C(F)(F)F)cc1F`, the EC50 in the series with Influenza A virus [1] is 0.14 µM; in the series with Influenza A virus [5], 0.96 µM; in the series on Influenza A virus [6], 1.62 µM; in the series on Enterovirus A71 it was 6.69 µM; in the series on enterovirus D68, over 50 µM; in the series on Enterovirus [10], over 50 µM. The compound also had an EC50 in the series with Enterovirus [11] of over 50 µM. Moreover, the CC50 at 72 h in [2] was over 110 µM; in series [4], 9.31 µM. Besides, the selectivity ratio in series [3] was over 785; in [7] it was over 67; in series [8], over 114; in series [9], 1. Besides, the inhibition result (in [12]; in the series with Influenza A virus [14]) was “inactive” in each case. For the same compound, the outcome in the series with Influenza A virus [13] and in the series with Influenza A virus [15] was Active. In addition, in the series with MDCK, the inhibition result was “Active”.
